HUVEC inhibit – blocks proliferation of human endothelial cells. viability, % at 10 µM (by protocol). hit rate 1.1% among 86,000. AID 648. HUVEC proliferation, CellTiter-Glo luminescence, 72 h; stronger effect = lower value;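 active = viability at or below 30%; inactive = viability above 30%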;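 note: 100% = median luminescence of DMSO-only cell control wells on each plate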
HCT116 PTEN-null – suppresses growth of cells with PTEN deletion. hit rate 1.2% among 140,000. viability, % at 10 µM. HCT116 PTEN-null viability, CellTiter-Glo, 60 h; stronger effect = lower value;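 active = viability at or below a set limit, 4 SD under the median of all tested compounds, cut at about 3.7% in these data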;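 note: PTEN knockout HCT116 line with beta catenin targeted HCT116 as companion control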
Lung fibro prol – blocks proliferation of human lung fibroblasts; LL 47 human lung fibroblast viability, ATP luminescence; stronger effect = lower value; viability, % at 10 µM; hit rate 1.1% among 85,000;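 active = viability at or below 50% in the single dose screen; inactive = viability above 50%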;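 note: compound exposure lasted 72 h before the ATP readout; 100% = median luminescence of untreated cell-only wells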
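material = human LL 47 lung fibroblast cells | dosing = compounds added from tenfold dosing solution, 0.1% DMSO final | timing = overnight cell rest, 72 h compound treatment at 37 °C | measured by = CellTiter-Glo luminescence measuring cellular ATP | evaluation = % viability versus median cells-only luminescence | control set = cell-only wells, no compound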
bCat KO growth – beta-catenin-lacking colon tumor cell growth suppression; viability, % at 10 µM; HCT116 beta-catenin knockout viability, CellTiter-Glo, 60 h; stronger effect = lower value; hit rate 1.5% among 140,000;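 active = viability at or under a set limit, the compound median less 4 SD, cut at about 6% in these data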;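 note: 0% = Hyamine 1622 control at 20 µM and 100% = untreated cell control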
H69AR growth 86K – growth inhibitors of human H69AR lung tumor cells; viability, % at 10 µM; hit rate 6% among 85,000; AID 598; H69AR lung tumor viability, ATP luminescence, 72 h; stronger effect = lower value;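 active = viability at or below 40%; inactive = viability above 40%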;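 note: multidrug resistant small cell line overexpressing MRP-1 efflux transporter; 100% = mean luminescence of untreated control wells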
Active calls of the source: *; / = no result shown. Many of the other results were omitted from the sample, so hits are more common in it than they were.

SMILES	HUVEC inhibit	HCT116 PTEN-null	Lung fibro prol	bCat KO growth	H69AR growth 86K
O=C(NCc1ccco1)c1nn2c(C(F)(F)F)cc(-c3cccs3)nc2c1Br	65.9	89.2	79.4	83.9	32.4*
Cc1ccccc1-c1nc(CN2CCC(C(=O)NCCCN3CC(C)CC(C)C3)CC2)c(C)o1 (stereo unspecified)	13.9*	35.5	76.8	31.7	64.3
Cc1ccc(S(=O)(=O)N2CCC(C(=O)NCc3ccncc3)CC2)cc1	97.4	107.9	101.0	103.7	94.5
CCc1nc(SCc2nc3ccccc3[nH]2)c2oc3ccccc3c2n1	79.2	47.5	90.0	68.7	39.7*
Cc1ccc2c(c1)c1c(n2CC(O)Cn2c(C)nc3ccccc32)C(=O)CCC1 (stereo unspecified)	74.0	42.5	91.8	36.3	80.8
COc1ccc(NC(=O)Nc2nccs2)cc1	57.2	53.4	85.8	45.8	20.3*
OC1(c2cccc(C(F)(F)F)c2)CCN(c2ccc(-c3ccccc3)nn2)CC1	91.9	88.7	101.7	90.2	/
COc1ccc(-n2cccc2C=O)cc1	/	98.8	/	95.6	/
COc1cc(C(=O)Nc2cc(-c3ccccc3)[nH]n2)cc(OC)c1OC	64.4	47.8	83.2	66.6	25.4*
O=C(N/N=C/c1ccc(F)cc1)c1sccc1OCc1ccc(F)cc1	/	15.2	/	14.4	/
COc1ccccc1-n1cnc2cc(NC(=O)c3ccco3)ccc21	72.8	32.1	89.3	37.5	22.2*
O=C(CSc1nc2ccccc2nc1SCC(=O)N1CCCCC1)N1CCCCC1	/	83.6	/	81.4	/
CC(=O)c1ccc(NC(=O)C(=O)c2cn(CC(=O)N3CCCCC3)c3ccccc23)cc1	/	96.7	/	88.3	/
CC(C)(C)NC(=O)C(c1ccccn1)N(C(=O)C1CSC(=O)C1)c1ccc(F)cc1 (stereo unspecified)	104.7	98.2	101.4	87.8	94.3
COCCSc1ccccc1C(=O)Nc1cc(C)ccn1	/	88.0	/	96.3	/
Nc1ccc(C(=O)OCC(=O)Nc2cc([N+](=O)[O-])ccc2F)cc1	/	84.7	/	84.9	/
CCOC(=O)c1[nH]c(C)c(C(=O)Nc2ccccc2C)c1C	60.5	20.4	64.9	19.7	26.0*
CCn1nnnc1SCC(=O)N1CCCc2ccccc21	94.0	92.3	100.1	96.8	85.8
COC(=O)c1cc(NC(=O)c2c(Cl)nc3sccn23)cc(C(=O)OC)c1	68.0	62.9	6.7*	57.0	36.0*
Cc1nn(-c2ccccc2)c(Cl)c1C(=O)N1CCN(c2ncnc3c2cnn3-c2ccccc2)CC1	2.7*	7.1	54.7	6.0*	33.9*
CCOC(=O)C1CCN(C(=O)c2ccccc2NS(=O)(=O)c2ccc(F)cc2)CC1	/	94.3	/	94.0	/
O=C(NCc1ccco1)c1nc2c(nnn2Cc2ccccc2Cl)c(=O)[nH]1	14.2*	7.2	30.8*	7.6	24.9*
O=C(CSc1nnc(Cc2cccs2)n1C1CCCCC1)N1CCCc2ccccc21	71.2	64.5	101.1	73.1	34.5*
O=C(N/N=C1/CC2C=CCC12)c1ccco1 (stereo unspecified)	/	95.5	/	104.4	/
COc1cc(/C=C/C(=O)c2cccc([N+](=O)[O-])c2)cc(OC)c1OC	/	1.4*	/	2.1*	/
SMILES	HUVEC inhibit	HCT116 PTEN-null	Lung fibro prol	bCat KO growth	H69AR growth 86K
CCOC(=O)/C=C(\C)Sc1cc(=O)oc2ccccc12	49.2	7.4	86.4	9.5	12.5*
COc1ccc(NC(=S)N(CCN(C)C)C(C)c2ccco2)cc1Cl (stereo unspecified)	/	90.8	/	88.6	/
CCOc1cccc(-c2nnc3sc(-c4cccs4)nn23)c1	91.8	105.3	92.4	103.8	33.3*
COc1ccc(CS(=O)(=O)/C(Cl)=C(/Cl)C(=O)Nc2ccc(OC)nc2)cc1	2.6*	4.1	4.8*	6.5	0.0*
Cc1sc2nc(CN3CCCCC3)nc(Cl)c2c1C	/	5.2	/	5.4*	/
Cc1ccc(F)cc1NC(=S)NCCc1ccccc1	/	82.7	/	86.7	/
O=C(Nc1ccc(Oc2ccccc2)cc1)C1CCCN(c2ncccn2)C1 (stereo unspecified)	85.1	91.6	92.2	98.6	39.6*
Cn1ncc(N=Cc2ccccc2O)c1C(=O)Nc1ccccc1	97.9	/	104.7	96.0	36.8*
CCOC(=O)C(Cc1ccccc1)NC(=O)Cn1nnc(-c2ccc(SC)cc2)n1 (stereo unspecified)	103.9	94.3	98.7	92.0	96.8
O=C(c1cccc2ccccc12)N1CCN(CC2CC=CCC2)CC1 (stereo unspecified)	103.5	86.1	106.6	90.6	/
Cc1c(Cc2ccccc2)sc(NC(=O)/C=C/c2cccc3ccccc23)c1C(N)=O	/	45.4	/	42.9	/
O=C(C(c1ccccc1)c1ccccc1)N1CCN(Cc2ccc(Br)cc2)CC1	88.0	68.1	77.7	68.5	36.1*
C=CCc1ccc(OCC(O)CN2CCCCC2)c(OC)c1 (stereo unspecified)	90.6	107.7	101.3	105.7	82.6
COC(=O)c1ccccc1NC(=O)Cn1c(-c2nonc2N)nc2ccccc21	22.5*	18.5	47.0*	16.4	8.2*
CCNc1ccc(C(=O)OCC(=O)c2cc(C)n(Cc3ccc4c(c3)OCO4)c2C)cc1[N+](=O)[O-]	/	80.3	/	86.3	/
CCN1CCN(c2cc(N3CCc4ccccc4C3)c(F)cc2[N+](=O)[O-])CC1	/	0.5*	/	1.0*	/
COc1ccccc1-c1nnc2sc(-c3ccc(N(C)C)cc3)nn12	/	12.5	/	15.3	/
O=C(CN1CCN(S(=O)(=O)c2ccc(F)cc2)CC1)Nc1ccc2c(c1)OCCO2	94.0	90.7	103.4	82.4	100.0
CN(NC1CC(=O)N(c2ccccc2)C1=O)c1ccccc1 (stereo unspecified)	/	104.2	/	94.7	/
CCCOc1c(OC)cccc1C1CC(=O)Nc2cc3c(cc21)OCO3 (stereo unspecified)	67.0	24.1	82.0	31.4	16.5*
CC(C)Oc1ccc(C(=O)Nc2ccccc2N2CCCC2)cc1	111.2	100.9	88.0	95.8	32.1*
CCOC(=O)c1c(NC(=O)CSc2nnnn2CC)sc(C)c1C	101.9	101.0	84.1	92.1	30.6*
Cc1nn(-c2ccccc2)c(Cl)c1C1C(C#N)=C(N)OC2=C1C(=O)CC(C)(C)C2 (stereo unspecified)	55.5	74.5	71.1	73.9	8.8*
CCN1CCN(c2cc(C)c3cc(NC(=O)Cc4ccccc4OC)ccc3n2)CC1	/	76.4	/	58.8	/
CCn1c(SCC(=O)Nc2nc3c(s2)CCCC3)nc2c1c(=O)n(C)c(=O)n2C	92.4	/	86.3	/	16.9*
SMILES	HUVEC inhibit	HCT116 PTEN-null	Lung fibro prol	bCat KO growth	H69AR growth 86K
COCc1cc(C)nc(Nc2ccccc2C)c1C#N	91.1	97.1	83.8	91.8	97.9
Cc1ccc2c(C)ccc(O)c2n1	17.1*	54.6	88.5	36.3	29.4*
Clc1ccc(-c2csc(N3CCc4ccccc4C3)n2)cc1	/	90.6	/	81.1	/
CCOC(=O)c1cnn(-c2nc3sc4c(c3c(=O)[nH]2)CCCC4)c1N	36.7	/	45.1*	/	29.5*
O=C(NCCC1=CCCCC1)c1ccc(=O)oc1	108.1	95.2	101.5	97.6	48.4
CS(=O)(=O)N(CC(O)Cn1c2ccccc2c2ccccc21)c1ccccc1 (stereo unspecified)	80.8	77.2	89.1	81.3	30.4*

Assay outcomes (PubChem)
